Measured values: PMC4489158 (Biochemistry, 2009)

Assays:
[1] = tested on: γ-secretase cleavage of APLP1 (APLP1 ICD production); assay: ICD in vitro generation; format: biochemical, human; conditions: for effect on ICD production from APLP1: tested between 100 and 500 µM
[2] = tested on: γ-secretase processing of APP (APP CTFs); assay: CTF accumulation in intact CHO cells expressing APP-His; format: cell-based, Chinese hamster; conditions: overnight (14 h)
Procedure, shortened: (§1)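 CHO cells stably expressing full-length human His-tagged APP or APLP1 (zeocin selection) were grown to confluence in six-well plates, then treated overnight (~14 h) with test compound or vehicle. Cells were lysed in NP-40 buffer with protease inhibitors. Equal protein (BCA) was immunoblotted with TetraHis antibody and ECL. CTF bands were quantified as fold over vehicle, with at least three measurements, and significance was assessed by two-way ANOVA.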

[3] = biological target: γ-secretase cleavage of APP (APP ICD production) (Cricetulus griseus, UniProt A0A061HTR1+A0A061IL97+A0A8C2QG42+G3HNF2); assay: ICD in vitro generation; format: biochemical, human; conditions: for concentration at which APP ICD production is decreased: microsomes; for effect on ICD production from APP: tested between 100 and 500 µM
[4] = tested on: γ-secretase processing of APLP1 (APLP1 CTFs); assay: CTF accumulation in intact CHO cells expressing APLP1-His; format: cell-based, Chinese hamster; conditions: overnight (14 h)
Procedure, shortened: as §1

[5] = biological target: γ-secretase cleavage of APLP2 (APLP2 ICD production) (Cricetulus griseus, UniProt A0A061HTR1+A0A061IL97+A0A8C2QG42+G3HNF2); assay: ICD in vitro generation; format: biochemical, human; conditions: for effect on ICD production from APLP2: tested between 100 and 500 µM
[6] = cited from earlier work
[7] = tested on: γ-secretase (Aβ42, Aβ38, Aβ40 production); conditions: cited from earlier work

Work on `C[C@H](NC(=O)Cc1cc(F)cc(F)c1)C(=O)NC(C(=O)OC(C)(C)C)c1ccccc1` (stereo partly drawn) [DAPT, N-[N-(3,5-difluoro-phenacetyl)-l-alanyl]-S-phenylglycine tert-butyl ester] yielded an IC50 ([1]; read-out: IC50 of γ-secretase processing of APLP1 (ICD production)) of 95.7 nM.
In the case of `CC(C(=O)O)c1cccc(Oc2cc(Cl)cc(Cl)c2)c1` (centres unmarked) [FT-9, 2-[3-(3,5-dichlorophenoxy)phenyl]propanoic acid], the “reduction of APLP1 ICDs” value ([1]; 500 µM, highest concentration tested) is reported as ~ 38%, the “concentration at which APLP1 ICD production is decreased” value ([1]; microsomes) is reported as no less than 100 µM and the “concentration causing accumulation of APP CTFs” value [2] is reported as no less than 5 µM. For the same compound, the “concentration required to cause a 2-fold increase in APP CTFs” value [2] was 3.4 ± 0.4 µM, the “concentration at which APP ICD production is decreased” value [3] was no less than 100 µM and the inhibition at 500 µM ([3]; read-out: reduction of APP ICDs) was 70 to 75%. The “concentration causing significant accumulation of APLP1 CTFs” value [4] was no less than 20 µM, the “concentration required to cause a 2-fold increase in APLP1 CTFs” value [4] was 25.7 ± 8.9 µM and the “concentration at which APLP2 ICD production is decreased” value ([5]; microsomes) was no less than 100 µM. For the same compound, the inhibition at 500 µM ([5]; read-out: reduction of APLP2 ICDs) was 70 to 75%.
For `C[C@@H](C(=O)O)c1ccc(-c2ccccc2)c(F)c1` [R-flurbiprofen, 2-(3-fluoro-4-phenylphenyl)propanoate], the “effect on ICD production from APLP1” value [1] is given as “unaffected”, the brain penetrance [6] is given as “poor” and the “concentration at which APP ICD production is decreased” value [3] is given as no less than 400 µM. The “effect on ICD production from APP” value [3] was “weakly inhibited”, the “effect on ICD production from APLP2” value [5] was “weak inhibitory effect” and the “effect on Aβ38 levels” value [7] was “increase”. For the same compound, the “effect on Aβ42 levels” value [7] was “reducing”.
In the case of `C[C@H](NC(=O)Cc1cc(F)cc(F)c1)C(=O)N[C@H]1N=C(c2ccccc2)c2ccccc2N(C)C1=O` [compound E, (2S)-2-{[(3,5-Difluorophenyl)acetyl]amino}-N-[(3S)-1-methyl-2-oxo-5-phenyl-2,3-dihydro-1H-1,4-benzodia-zepin-3-yl]propanamide], the “concentration needed for a 2-fold increase in CTF band signal, APP” value [2] is reported as 0.27 ± 0.01 nM and the “concentration needed for a 2-fold increase in CTF band signal, APLP1” value [4] is reported as 0.24 ± 0.22 nM.
With “propan-2-yl 2-[4-(4-chlorobenzoyl)phenoxy]-2-ethylpropanoate [fenofibrate]” the “effect on ICD production from APLP1” value [1] was “unaffected”, the “effect on ICD production from APP” value [3] was “unaffected” and the “effect on ICD production from APLP2” value [5] was “unaffected”. For the same compound, the “effect on level of production of Aβ38” value [7] was “reduces”, the “effect on level of production of Aβ42” value [7] was “increases” and the “effect on levels of Aβ40” value [7] was “almost unchanged”.
